Data from ChEMBL document CHEMBL3091376, “Design, synthesis and in vitro anticancer evaluation of 4,6-diamino-1,3,5-triazine-2-carbohydrazides and -carboxamides” (Bioorg Med Chem Lett, 2013).
pIC50: −log10 of the molar value. Structures can show the parent of a compound that is named as a salt. Peptide text beside a SMILES is read from it. * marks the point of attachment. Cbz = O=C(OCc1ccccc1)*

Assays:
[1] = Growth inhibition of human MCF10A cells after 72 hrs by CellTiter-Blue assay; format: cell-based; details: MCF-10A
Procedure, shortened: (§1)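 CellTiter-Blue viability assay after 72 h exposure to test compound. IC50 (μM) reported as the mean of triplicates with standard deviation. Some values are approximate owing to low solubility in medium.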

MCF7 = test: Growth inhibition of human MCF7 cells after 72 hrs by CellTiter-Blue assay; format: functional, cell-based; details: MCF7, 72 h; procedure, shortened: as §1
MDA-MB-231 = test: Growth inhibition of human MDA-MB-231 cells after 72 hrs by CellTiter-Blue assay; format: functional, cell-based; details: MDA-MB-231, 72 h; procedure, shortened: as §1

| pIC50 (MCF7) | pIC50 (MDA-MB-231) | Structure (SMILES) | pIC50 [1] |
| --- | --- | --- | --- |
|  |  | COc1cccc2c1C(=O)c1c(O)c3c(c(O)c1C2=O)C[C@@](O)(C(=O)CO)C[C@@H]3O[C@H]1C[C@H](N)[C@H](O)[C@H](C)O1 [DOXORUBICIN HYDROCHLORIDE] | 5.95 |
| 6.89 | 6.74 | CC(C)C[C@@H](C=O)NC(=O)[C@H](CC(C)C)NC(=O)[C@H](CC(C)C)NC(=O)OCc1ccccc1 [MG-132] (Cbz-Leu-Leu-Leu-aldehyde) | 6.54 |
